The target of assay [1] is T1, Histone deacetylase 8 (Homo sapiens, UniProt Q9BY41).
T1 sequence (Q9BY41 whole entry): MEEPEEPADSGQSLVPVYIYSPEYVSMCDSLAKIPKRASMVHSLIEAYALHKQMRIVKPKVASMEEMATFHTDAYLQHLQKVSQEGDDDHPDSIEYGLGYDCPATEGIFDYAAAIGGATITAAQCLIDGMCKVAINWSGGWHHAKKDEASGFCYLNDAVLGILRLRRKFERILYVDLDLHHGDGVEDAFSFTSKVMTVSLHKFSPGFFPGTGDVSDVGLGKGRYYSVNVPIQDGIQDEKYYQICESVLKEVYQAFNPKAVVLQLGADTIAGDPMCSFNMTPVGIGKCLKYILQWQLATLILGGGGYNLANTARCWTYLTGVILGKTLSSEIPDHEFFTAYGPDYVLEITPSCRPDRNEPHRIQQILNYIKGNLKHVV
The experiment in a line: Inhibition of HDAC8 in human HeLa cells using Fluor-de-Lys as substrate after 15 mins by fluorescence assay. The format is cell-based.

Assay [2] addresses T2, Histone deacetylase 1 (Homo sapiens, UniProt Q13547). Nature of the assay: Inhibition of HDAC1 in human HeLa cells using Fluor-de-Lys as substrate after 15 mins by fluorescence assay. The format is cell-based.
The target of assay [3] is T3, Protein deacetylase HDAC6 (Homo sapiens, UniProt Q9UBN7).
T3 sequence (Q9UBN7 whole entry): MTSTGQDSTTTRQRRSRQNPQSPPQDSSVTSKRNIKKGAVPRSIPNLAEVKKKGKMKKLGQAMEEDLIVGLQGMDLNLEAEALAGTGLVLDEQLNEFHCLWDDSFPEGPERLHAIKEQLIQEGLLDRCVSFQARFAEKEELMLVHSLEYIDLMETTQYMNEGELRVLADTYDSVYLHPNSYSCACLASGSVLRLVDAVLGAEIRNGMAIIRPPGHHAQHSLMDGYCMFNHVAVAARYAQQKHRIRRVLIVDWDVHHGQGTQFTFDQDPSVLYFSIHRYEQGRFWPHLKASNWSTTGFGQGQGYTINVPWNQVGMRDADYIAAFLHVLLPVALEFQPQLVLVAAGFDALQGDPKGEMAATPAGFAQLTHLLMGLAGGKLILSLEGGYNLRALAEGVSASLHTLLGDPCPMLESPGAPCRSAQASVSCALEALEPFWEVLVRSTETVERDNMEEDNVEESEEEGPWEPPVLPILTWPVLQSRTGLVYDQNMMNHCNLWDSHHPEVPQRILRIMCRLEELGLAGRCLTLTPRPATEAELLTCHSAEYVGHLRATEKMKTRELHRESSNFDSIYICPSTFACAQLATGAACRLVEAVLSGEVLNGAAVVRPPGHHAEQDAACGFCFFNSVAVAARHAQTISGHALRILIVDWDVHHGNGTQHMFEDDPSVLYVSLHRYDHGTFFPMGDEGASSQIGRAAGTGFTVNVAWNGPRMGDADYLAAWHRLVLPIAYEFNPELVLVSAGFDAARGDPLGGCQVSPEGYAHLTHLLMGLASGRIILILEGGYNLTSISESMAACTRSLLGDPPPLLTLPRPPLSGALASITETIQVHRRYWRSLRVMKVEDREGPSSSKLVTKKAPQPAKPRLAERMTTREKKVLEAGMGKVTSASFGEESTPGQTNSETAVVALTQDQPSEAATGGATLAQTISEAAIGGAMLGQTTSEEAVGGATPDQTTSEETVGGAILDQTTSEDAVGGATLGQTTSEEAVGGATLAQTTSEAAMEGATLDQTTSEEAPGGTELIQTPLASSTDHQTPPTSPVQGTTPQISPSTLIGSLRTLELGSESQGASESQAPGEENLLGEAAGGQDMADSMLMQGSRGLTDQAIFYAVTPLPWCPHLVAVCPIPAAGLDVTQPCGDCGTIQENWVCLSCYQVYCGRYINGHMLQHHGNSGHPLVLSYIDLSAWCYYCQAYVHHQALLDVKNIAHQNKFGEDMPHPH
Nature of the assay: Inhibition of HDAC6 in human HeLa cells using Fluor-de-Lys as substrate after 15 mins by fluorescence assay. The format is cell-based.

For assay [4], the target named is T4, DNA topoisomerase 1 (Homo sapiens) (UniProt P11387).
T4 sequence (whole entry): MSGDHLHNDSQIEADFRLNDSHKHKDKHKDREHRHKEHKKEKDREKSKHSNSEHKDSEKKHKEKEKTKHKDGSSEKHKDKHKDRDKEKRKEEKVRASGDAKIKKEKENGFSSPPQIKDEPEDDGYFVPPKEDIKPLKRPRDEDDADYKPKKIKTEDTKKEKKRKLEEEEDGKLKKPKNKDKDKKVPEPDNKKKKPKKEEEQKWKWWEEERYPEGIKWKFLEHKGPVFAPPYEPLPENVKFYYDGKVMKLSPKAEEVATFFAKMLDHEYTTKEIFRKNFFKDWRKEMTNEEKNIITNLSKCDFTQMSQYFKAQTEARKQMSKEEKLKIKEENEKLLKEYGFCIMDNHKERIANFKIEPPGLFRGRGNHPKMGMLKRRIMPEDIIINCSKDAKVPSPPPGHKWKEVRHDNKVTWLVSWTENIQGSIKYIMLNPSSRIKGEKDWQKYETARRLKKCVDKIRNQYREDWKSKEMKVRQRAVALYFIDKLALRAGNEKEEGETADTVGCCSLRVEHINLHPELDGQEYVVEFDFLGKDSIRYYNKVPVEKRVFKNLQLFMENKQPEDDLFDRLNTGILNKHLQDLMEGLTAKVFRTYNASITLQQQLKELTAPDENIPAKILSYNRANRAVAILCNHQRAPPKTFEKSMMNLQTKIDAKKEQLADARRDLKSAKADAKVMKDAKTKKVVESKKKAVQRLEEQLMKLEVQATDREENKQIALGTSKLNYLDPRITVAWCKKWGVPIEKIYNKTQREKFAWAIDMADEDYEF
The experiment in a line: Inhibition of topoisomerase-1 (unknown origin) assessed as reduction of pBR322 plasmid DNA relaxation at 50 uM after 30 mins by agarose gel electrophoresis. In outline: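 Supercoiled pBR322 plasmid incubated with Topo I, test agents at 50 μM, SN-38 as positive control. Reactions stopped with SDS, run on agarose gel, DNA stained with a nucleic acid dye; relaxation judged by band migration.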

The target of assay [5] is Histone deacetylase. The experiment in a line: Inhibition of HDAC in human HeLa cells using Fluor-de-Lys as substrate after 15 mins by fluorescence assay. Format: cell-based.
Assay [6] deals with DU-145. The experiment in a line: Cytotoxicity against human DU145 cells assessed as inhibition of cell viability after 72 hrs by MTS assay. Format: functional, cell-based. The settings on record: DU-145, 72 h. In outline:
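DU-145 prostate carcinoma cells exposed to compound for 72 h; viability read by MTS assay. IC50 values are means of two experiments, each run in triplicate.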
In general terms: Tetrazolium dyes change colour on reduction, which living cells bring about.

For assay [7], the target named is T5, Histone deacetylase 8 (Homo sapiens) (UniProt Q9BY41).
T5 sequence (whole entry): T1 sequence (Q9BY41 whole entry)
The experiment in a line: Inhibition of HDAC8 in human HeLa cells using Fluor-de-Lys as substrate up to 10 uM after 15 mins by fluorescence assay. The format is cell-based. In a few lines:
(§1)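 Run by a contract testing laboratory, duplicate wells at each concentration; values reported with standard error.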

Assay [8] deals with T6, Histone deacetylase (Homo sapiens) (UniProt Q13547+O15379+Q9UBN7+Q92769+Q9UQL6+Q8WUI4+Q9BY41+Q96DB2+P56524+Q9UKV0+Q969S8). The experiment in a line: Inhibition of HDAC in human DU145 cells assessed as upregulation of p21waf1 expression after 24 hrs by Western blot analysis. Format: cell-based. The settings on record: DU-145. In outline:
(§2)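 DU-145 cells treated for 24 h at 2.5 and 5.0 μM (SAHA, conjugates) or 0.1 and 0.5 μM (SN-38); lysates immunoblotted for p21waf1, with actin as loading control.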
A general note: In western blotting, separated proteins are transferred to a membrane and probed.

The target in assay [9] is T6, Histone deacetylase (Homo sapiens). Nature of the assay: Inhibition of HDAC in human HeLa cells using Fluor-de-Lys as substrate up to 10 uM after 15 mins by fluorescence assay. Format: cell-based. In a few lines: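 Enzyme source is HeLa cell nuclear extract with a fluorogenic substrate; fluorescence read near 460 nm. Compound-only wells without enzyme give background (camptothecin emits at 434 nm), which is subtracted. Each value from three independent experiments.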

Assay [10] addresses T2, Histone deacetylase 1. The experiment in a line: Inhibition of HDAC1 in human HeLa cells using Fluor-de-Lys as substrate up to 10 uM after 15 mins by fluorescence assay. Format: cell-based. In outline:
as §1

In assay [11] the target is T6, Histone deacetylase (Homo sapiens). Nature of the assay: Inhibition of HDAC in human DU145 cells assessed as upregulation of p21waf1 expression at 0.1 to 0.5 uM after 24 hrs by Western blot analysis. Format: cell-based. The settings on record: DU-145. In a few lines:
as §2

Activity calls are given as the source filed them. The calls are words filed in the database; no cut-off is given here.

T2 sequence (Q13547 whole entry): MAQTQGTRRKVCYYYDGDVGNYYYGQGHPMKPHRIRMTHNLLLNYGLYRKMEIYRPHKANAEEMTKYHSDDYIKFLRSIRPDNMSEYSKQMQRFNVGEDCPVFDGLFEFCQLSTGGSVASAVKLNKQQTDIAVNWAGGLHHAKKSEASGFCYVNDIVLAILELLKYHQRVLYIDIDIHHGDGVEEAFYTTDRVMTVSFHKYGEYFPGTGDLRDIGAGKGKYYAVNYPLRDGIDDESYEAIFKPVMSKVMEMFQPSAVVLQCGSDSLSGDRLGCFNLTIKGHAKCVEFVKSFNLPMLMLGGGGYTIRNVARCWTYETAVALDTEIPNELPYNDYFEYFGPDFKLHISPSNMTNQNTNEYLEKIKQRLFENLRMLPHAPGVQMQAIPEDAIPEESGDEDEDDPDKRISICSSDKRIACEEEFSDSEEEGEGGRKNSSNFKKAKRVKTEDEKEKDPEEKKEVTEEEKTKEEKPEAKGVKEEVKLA

With `CC[C@@]1(O)C(=O)OCc2c1cc1n(c2=O)Cc2cc3cc(OCc4cn(CCCCCCC(=O)NO)nn4)ccc3nc2-1`, the IC50 (usually the midpoint of a concentration-inhibition curve) in [1] stood at 1050 nM; in assay [2] it was 37 nM; in assay [3], 81 nM; in assay [5], 56.2 nM; in assay [6], 2030 nM. In assay [4], the “Topo I inhibition (active/inactive)” value was “Active”.

For the compound `CCc1c2c(nc3ccc(OCc4cn(CCCCCCC(=O)NO)nn4)cc13)-c1cc3c(c(=O)n1C2)COC(=O)[C@]3(O)CC`, the IC50 in [2] was found to be 50 nM; in assay [3], 36 nM; in assay [5] it was 64.65 nM; in assay [6], 3110 nM. Further, the “Topo I inhibition (active/inactive)” value in assay [4] was “Active”. For the same compound, the inhibition result in assay [7] was “inactive”.

For `CCc1c2c(nc3ccc(OCc4cn(CCCCCCCC(=O)NO)nn4)cc13)-c1cc3c(c(=O)n1C2)COC(=O)[C@]3(O)CC`, the IC50 was 2600 nM in [1]; 369 nM in assay [2]; 75 nM in assay [3]; 212.3 nM in [5]; 3510 nM in assay [6]. In assay [4], the “Topo I inhibition (active/inactive)” value is “Active”.

With `CCc1c2c(nc3ccc(OCc4cn(CCCCCC(=O)NO)nn4)cc13)-c1cc3c(c(=O)n1C2)COC(=O)[C@]3(O)CC`, the IC50 in [2] amounted to 129 nM; in [3], 42 nM; in assay [5] it was 120.7 nM; in assay [6] it was 2050 nM. Moreover, the “Topo I inhibition (active/inactive)” value in assay [4] was “Active”. Moreover, the inhibition result in assay [8] is “Dose-dependent effect”. Besides, in [7], the inhibition entry is “inactive”.

As for `CC[C@@]1(O)C(=O)OCc2c1cc1n(c2=O)Cc2cc3cc(OCc4cn(CCCCCC(=O)NO)nn4)ccc3nc2-1`, the “Topo I inhibition (active/inactive)” value in assay [4] is “Active”. In addition, the IC50 was found to be 112.2 nM in assay [5] and 1950 nM in assay [6]. For the same compound, the inhibition entry in assay [8] is “Dose-dependent effect”.

Take `CC[C@@]1(O)C(=O)OCc2c1cc1n(c2=O)Cc2cc3cc(OCc4cn(CCCCC(=O)NO)nn4)ccc3nc2-1`: the IC50 came to 116 nM in assay [2], 260 nM in [3], 144.5 nM in assay [5] and 2500 nM in assay [6]. Further, the “Topo I inhibition (active/inactive)” value in assay [4] is “Active”. Further, in assay [7], the inhibition entry was “inactive”.

For the compound `CCc1c2c(nc3ccc(OCc4cn(CCCC(=O)NO)nn4)cc13)-c1cc3c(c(=O)n1C2)COC(=O)[C@]3(O)CC`, the IC50 in assay [1] is 1730 nM; in [3] it was 85 nM; in assay [6], 6270 nM. Besides, the inhibition result in assay [9] and in [10] was “inactive” in each case. The “Topo I inhibition (active/inactive)” value in assay [4] was “Active”.

On to `CCc1c2c(nc3ccc(OCc4cn(CCCCC(=O)NO)nn4)cc13)-c1cc3c(c(=O)n1C2)COC(=O)[C@]3(O)CC`, for which the “Topo I inhibition (active/inactive)” value in assay [4] is “Active”. In addition, the IC50 worked out at 155.4 nM in [5] and 4250 nM in [6].

In the case of `CCc1c2c(nc3ccc(O)cc13)-c1cc3c(c(=O)n1C2)COC(=O)[C@]3(O)CC` [7-ETHYL-10-HYDROXYCAMPTOTHECIN], the inhibition result in [9] is “inactive”. In assay [11], the inhibition result is “Active”. Further, in assay [6], the IC50 was 110 nM.

For the origin of these results see ChEMBL document CHEMBL2384964, “Dual-acting histone deacetylase-topoisomerase I inhibitors” (Bioorg Med Chem Lett, 2013).
